Broadly, the MRT last is the average time that molecules of a dose stay in the body. A word on the IC50: it is the concentration that gives 50% inhibition.

Consider one compound from ChEMBL document CHEMBL4477209, “Indole-2-carboxamide-based MmpL3 Inhibitors Show Exceptional Antitubercular Activity in an Animal Model of Tuberculosis Infection” (J Med Chem, 2016).

The nature of data set [1]: Permeability across basolateral to apical side in human Caco2 cells. Format: ADME, cell-based. As to conditions: Caco-2, read-out: permeability. (Caco-2 monolayers are a common model of the intestinal barrier.)
Data set [2] in a line: Mean residence time (last) in BALB/c mouse plasma at 100 mg/kg administered via oral gavage by LC-MS analysis. Format: ADME, organism-based. Summed up: (§1)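 Female BALB/c mice (20 g), single oral gavage dose of 100 mg/kg. Cardiac blood and lungs taken at 0, 0.25, 0.5, 1, 2, 4, 8 and 24 h (n = 3 per time point). Plasma separated by centrifugation; lungs bead-beaten in water and supernatant recovered. Drug quantified by LC-MS/MS against an indole-2-carboxamide internal standard. Parameters derived by noncompartmental analysis.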

Data set [3] has as its target T1, Aryl hydrocarbon receptor (Homo sapiens, UniProt P35869).
T1 sequence (P35869 whole entry): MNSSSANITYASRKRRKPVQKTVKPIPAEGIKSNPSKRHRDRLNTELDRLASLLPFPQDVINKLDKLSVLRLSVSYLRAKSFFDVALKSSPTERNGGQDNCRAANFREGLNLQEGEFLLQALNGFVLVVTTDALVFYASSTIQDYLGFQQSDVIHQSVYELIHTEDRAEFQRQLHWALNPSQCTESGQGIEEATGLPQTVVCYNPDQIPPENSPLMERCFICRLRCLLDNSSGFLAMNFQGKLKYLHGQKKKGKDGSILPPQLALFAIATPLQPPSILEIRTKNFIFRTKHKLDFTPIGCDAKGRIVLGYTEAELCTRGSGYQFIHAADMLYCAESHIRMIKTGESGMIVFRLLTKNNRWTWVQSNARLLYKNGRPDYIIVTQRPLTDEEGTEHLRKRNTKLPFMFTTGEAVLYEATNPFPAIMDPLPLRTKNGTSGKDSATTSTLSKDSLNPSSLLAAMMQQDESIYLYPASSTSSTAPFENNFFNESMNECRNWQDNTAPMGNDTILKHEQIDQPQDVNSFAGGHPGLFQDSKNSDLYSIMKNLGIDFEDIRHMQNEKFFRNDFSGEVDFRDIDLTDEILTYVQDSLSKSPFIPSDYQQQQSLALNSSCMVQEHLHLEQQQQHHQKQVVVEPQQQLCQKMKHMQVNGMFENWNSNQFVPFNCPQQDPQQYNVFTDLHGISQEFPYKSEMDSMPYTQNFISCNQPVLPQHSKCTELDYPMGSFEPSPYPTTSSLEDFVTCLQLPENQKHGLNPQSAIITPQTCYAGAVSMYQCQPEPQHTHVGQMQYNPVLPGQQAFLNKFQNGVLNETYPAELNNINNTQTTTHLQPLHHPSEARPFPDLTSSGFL
As to the kind of experiment: Transactivation of AhR (unknown origin) assessed as upregulation of CYP1A2 at 3 to 8 microg/ml. It is filed as ADME. A digest of the protocol: (§2)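 Nuclear receptor reporter-gene induction assay, with reporters coupled to PXR, CAR or AhR. Compound was tested at 0.1–1, 3 and 8 μg/mL. Positive controls were rifampin for PXR, CITCO for CAR and 3-methylcholanthrene for AhR.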

Data set [4] deals with Vero. The data set can be described thus: Cytotoxicity against african green monkey Vero cells. It is filed as cell-based. The following applies: Chlorocebus sabaeus.
Data set [5] can be described thus: Mutagenicity in Salmonella typhimurium TA1535. It is filed as toxicity. The following applies: salmonella enterica subsp. enterica serovar typhimurium.
Data set [6] deals with T2, Nuclear receptor subfamily 1 group I member 2 (Homo sapiens, UniProt O75469).
T2 sequence (O75469 whole entry): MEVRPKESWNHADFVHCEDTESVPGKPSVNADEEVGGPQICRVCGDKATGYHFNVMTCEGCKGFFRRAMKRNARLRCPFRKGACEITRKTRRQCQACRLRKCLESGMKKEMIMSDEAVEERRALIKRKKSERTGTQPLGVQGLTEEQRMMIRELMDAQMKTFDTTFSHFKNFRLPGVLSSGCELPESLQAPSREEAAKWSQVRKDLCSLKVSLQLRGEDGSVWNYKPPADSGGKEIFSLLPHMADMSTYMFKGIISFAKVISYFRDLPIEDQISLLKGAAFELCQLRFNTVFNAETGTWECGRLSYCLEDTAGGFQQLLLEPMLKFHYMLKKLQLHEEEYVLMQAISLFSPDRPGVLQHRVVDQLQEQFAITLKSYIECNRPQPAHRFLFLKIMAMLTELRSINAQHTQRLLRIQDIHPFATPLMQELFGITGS
The data set can be described thus: Transactivation of PXR (unknown origin) assessed as upregulation of CYP3A4 at 3 to 8 microg/ml. It is filed as ADME. A digest of the protocol:
as §2

Data set [7] can be described thus: Stability in mouse hepatocytes assessed as compound remaining at 1 uM after 2 hrs. Format: ADME, cell-based, Hepatocyte. The following applies: read-out: Stability. Summed up: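 Hepatocytes from human, mouse, rat or dog incubated with 1 μM starting concentration for 2 h; percent of parent compound remaining.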
The nature of data set [8]: AUClast in BALB/c mouse lung at 100 mg/kg administered via oral gavage after 0.25 to 24 hrs by LC-MS analysis. Format: ADME, organism-based. The following applies: in vivo. A digest of the protocol: as §1
The subject of data set [9] is Mycobacterium tuberculosis. The data set can be described thus: Antimycobacterial activity against Mycobacterium tuberculosis H37Rv infected in BALB/c mouse model assessed as reduction in CFU counts in lung at 200 mg/kg administered daily via oral gavage for 5 days per week measured after 28 days post dosage relative to control. Format: functional. A digest of the protocol:
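Bactericidal-dose model in aerosol-infected BALB/c mice given 25, 50, 100 or 200 mg/kg orally in 0.5% carboxymethylcellulose in water for 4 weeks. Lung CFU compared with the count at treatment initiation; survival also recorded.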

The target in data set [10] is T1, Aryl hydrocarbon receptor. As to the kind of experiment: Transactivation of AhR (unknown origin) assessed as upregulation of CYP1A2 at 0.1 to 1 microg/ml. It is filed as ADME. Summed up: as §2

Regarding `C[C@@H]1[C@H]2C[C@@H](C[C@H]1NC(=O)c1cc3c(F)cc(F)cc3[nH]1)C2(C)C`, in data set [1], the Papp B→A turned out to be 0.25 ×10⁻⁶ cm/s. The MRT last in [2] worked out at 7.28 h. In addition, the Activity result in data set [3] is “Active”; in data set [5], “Non-Toxic”; in data set [6], “Active”; in data set [9], 0.6 log10CFU; in data set [10] it was “Not Active”. The same compound yielded an IC50 in data set [4] of at least 192 µM. For the same compound, the remaining at 2 h, 1 µM in [7] was determined as 15%. In data set [8], this compound yielded an AUClast of 51 µg·h/g.
